Screening data deposited in PubChem by several laboratories.
T cruzi repl: inhibitors of intracellular T. cruzi growth, primary screen, luminescence, NIH3T3 host cells; T. cruzi beta-gal in NIH3T3, 90 h; inhibition, % (concentration not given with the values); hit rate 1.4% among 300,000; AID 1885, 2009;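 active = mean inhibition across valid replicates above about 55%, limit read from the data; inconclusive = mean below that limit but half or more replicates reach it; inactive = mean below it, under half of replicates reach it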;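 note: signal also drops with host cell toxicity which is not excluded here; 0% = plate median of DMSO wells and 100% = zero luminescence signal; higher percent means less beta-gal luminescence so fewer parasites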
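Material: NIH/3T3 host cells with β-galactosidase reporter T. cruzi; Input: 5,000 host fibroblasts per well; Medium: DMEM, 2% fetal bovine serum; Compound: 50 nL DMSO compound solution per well; Schedule: 3 h host attachment, then at least 90 h co-culture; Detection: luminescent β-galactosidase signal after 60 min lysis.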
L major viab: Leishmania major promastigote growth inhibition, primary screen | Leishmania major promastigotes, resazurin fluorescence viability | inhibition, % at 10 µM | hit rate 9% among 200,000 | AID 1063, 2008; in the data active = inhibition above about 50%;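 note: promastigotes grown with compound for 44 hours at 28 °C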
Hep lipid drop: inhibitors of hepatocyte lipid droplet formation, primary screen, imaging, high-throughput imaging, BODIPY stain. AID 1656, 2009. hit rate 0.4% among 240,000. inhibition, % at 6.5 µM. AML12 mouse hepatocytes, oleate lipid droplets;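 active = lipid droplet intensity inhibited by at least 50%, with more than 500 cells counted; inconclusive = wells with under 300 cells, treated as cytotoxic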
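System: AML12 hepatocytes (mouse). Probe or stimulus: oleic acid at 100 µM to induce lipid droplet formation. Times: overnight treatment with compound plus oleate. Detection: Image-based BODIPY and DAPI two-channel analysis. Evaluation: percent inhibition of filter-corrected integrated lipid droplet intensity per well.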
Redox H2O2 prof: compounds producing H2O2 with reducing agent – biochemical, NIH compound library profiling, artefact control for MLSCN library redox annotation, primary screen. hit rate 0.03% among 200,000. DTT-dependent redox cycling H2O2, phenol red/HRP absorbance; 100% = 100 µM peroxide control, 0% = buffer. activation, % at 10 µM;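 active = activation of at least 50% relative to the plate's high and low controls in the primary single-dose screen; inactive = activation below 50%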;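 note: compound incubated with DTT at 0.8 mM final as the reducing agent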
MPTP inh: mitochondrial permeability transition pore inhibitors, primary screen, biochemical, isolated mouse mitochondria, absorbance | Ca2+ swelling absorbance, 30 min | AID 602449, 2012 | inhibition, % at 10 µM | hit rate 1.4% among 360,000;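 active = inhibition of 50% or more, scaled per plate between neutral and stimulator controls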;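 note: 0% = DMSO wells given calcium and 100% = 1 mM EGTA wells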
Starred values were filed as active, the others as inactive; ? = inconclusive; / = no result shown. Many of the other results were omitted from the sample, so hits are more common in it than they were.

SMILES	T cruzi repl	L major viab	Hep lipid drop	Redox H2O2 prof	MPTP inh
Cc1ccc2c(c1)C1CN(C)CCC1N2C(=O)c1ccc(Cl)c(S(=O)(=O)N2CCOCC2)c1 (stereo unspecified)	60*	7	0	-2	-2
Cc1ccccc1NC(=S)NCc1ccccc1	-15	59*	-30	0	0
COc1ccc(CN(C(=S)Nc2ccccc2)C2CC(=O)N(c3ccccc3)C2=O)cc1 (stereo unspecified)	23	25	2	1	2
COc1ccc(NC(=O)c2ccc(-c3ccccc3)cc2)cc1NS(=O)(=O)c1ccc(F)cc1	34	91*	-70	0	3
O=C(NC1C2CCCC1CN(C1CC1)C2)c1ccc(Cl)cc1 (stereo unspecified)	27	/	-9	/	0
CC(=O)Nc1nnc(S(=O)(=O)N2CCN(c3ccc(Cl)cc3[N+](=O)[O-])CC2)s1	10	/	-7	/	2
CC(=S)/C=C1\Sc2ccccc2N1C	69*	99*	/	-4	-2
O=C(Nc1cnn(C23CC4CC(CC(C4)C2)C3)c1)c1cnn2c(C(F)(F)F)cc(-c3ccco3)nc12	-6	82*	-7	1	1
COc1cc(CN2CCN(C(C)C)C(CCO)C2)ccc1OCc1ccccc1 (stereo unspecified)	31	33	-25	-1	7
Cc1cc(C)c2nc3nc(C)c(C)cc3c(N)c2c1	-22	100*	-2	0	0
CC1=C(C(=O)OC(C)C)C(c2cccnc2)C2=C(CC(C)(C)CC2=O)N1 (stereo unspecified)	39	92*	-34	0	-2
CC1(C(=O)O)CCN1C(=O)c1ccccc1F (stereo unspecified)	/	/	/	/	0
CCCc1c(-c2cccc(Br)c2)ncn1Cc1ccccc1OC	/	/	/	/	0
Fc1ccccc1C1c2[nH]c3ccccc3c2CCN1Cc1cccn1-c1ncccn1 (stereo unspecified)	77*	49	-20	-1	1
CCOC(=O)c1ccc(-n2ccnc2)c(NC(=O)c2cccc(Br)c2)c1	63*	8	0	0	1
Cc1cccc(CN2CCCC(C(=O)N3CCc4ccccc4C3)C2)c1 (stereo unspecified)	55*	95*	-6	0	0
O=C(CSc1nnc2c(n1)[nH]c1ccccc12)OCc1ccccc1	-8	79*	-4	0	-4
CN(CC(=O)Nc1ccccc1Br)C(=O)CNC(=O)Cc1cccc2ccccc12	-16	/	-38	/	1
COc1ccc(O)c(C(=O)CC(=O)c2ccccc2C)c1	-2	92*	-13	-1	-2
Cc1ccc(S(=O)(=O)c2c(C)nn(-c3ccccc3)c2OC(=O)c2ccco2)cc1	-11	-9	14	1	2
O=C(CCn1cnc(-c2ccccc2)c1-c1ccccc1)N/N=C/c1ccc(O)cc1	-3	0	2	-1	2
O=CC(=Cc1ccccc1)c1ccccc1	/	/	/	/	0
COc1ccc(NC(=O)CSc2nnc3n2CCCCC3)cc1	-11	-3	1	1	-2
CSc1ccc(CN2CCCCCC2)cc1	28	/	-11	/	-1
COc1ccc(Cl)c2c1[nH]c1nc(SCc3ccccn3)nnc12	7	52*	10	-1	1
SMILES	T cruzi repl	L major viab	Hep lipid drop	Redox H2O2 prof	MPTP inh
C#CCSc1nc(N)c2c(n1)OC(N)=C(C#N)C2c1cccnc1 (stereo unspecified)	-19	76*	0	0	0
CS(=O)(=O)c1ccc2nc(NC(=O)c3cc(-c4ccccc4)nn3-c3ccccc3)sc2c1	15	100*	38	0	2
O=C(Nc1ccc2c(c1)OCO2)C1CCN(Cc2cc3c(cc2O)OCO3)CC1	18	/	/	/	2
CC(=O)N1N=C2/C(=C/c3ccccc3)CCCC2C1c1ccccc1 (stereo unspecified)	9	97*	-20	0	2
CC(=O)NCC(=O)N(C)C(C(=O)Nc1ccc2c(c1)OCCO2)c1ccc(C)cc1 (stereo unspecified)	-4	-8	22	0	1
O=C(c1ccc(-c2ccccc2)cc1)c1ccccc1C(=O)N1CCOCC1	0	51*	0	0	-2
COc1cccc(C(=O)NCC(c2cccnc2)N2CCN(c3ccccc3OC)CC2)c1 (stereo unspecified)	24	88*	-42	0	2
COc1cc(/C=C/c2c([N+](=O)[O-])c(=O)n(C)c(=O)n2C)cc(OC)c1OC	-18	79*	/	0	0
C1=CC2CC1CC2CN1CCN(c2ccccc2)CC1 (stereo unspecified)	-15	85*	1	-2	-1
O=C(O)CCCNC(=O)CCCn1nnc2ccccc2c1=O	2	/	8	/	-1
O=C(NCCc1ccc(O)c(O)c1)C1COc2ccccc2O1 (stereo unspecified)	2	/	-6	/	1
O=c1c2cc(NC(=S)NC3CC3)ccc2nc2n1CCCCC2	2	9	16	1	0
O=C(O)/C=C/c1cnc2ccccc2n1	4	0	8	1	-2
N#C/C(=C/c1ccc(-c2ccc(Br)cc2)o1)C(=O)NC1CCCCC1	9	81*	2	1	4
CCCOc1cccc(C(=O)Nc2ccc(CN3CCOCC3)cc2)c1	11	/	2	/	0
c1cnc(N2CCN(Cc3ccc4c(c3)OCO4)CC2)nc1	-6	-7	-13	0	1
COC(=O)Nc1ccc(S(=O)(=O)N2CCCC(C(=O)NC3CCS(=O)(=O)C3)C2)cc1 (stereo unspecified)	-13	58*	-1	0	-1
COc1ccccc1/C=N/NC(=O)c1cc2c(OC)c(OC)ccc2[nH]1	-14	/	-30	/	1
Cc1ccc(N2C(=O)CC(N3CCN(c4ccccn4)CC3)C2=O)cc1 (stereo unspecified)	-12	-5	2	0	0
CC(NCC(=O)Nc1ccccc1C(=O)NC1CC1)c1ccc(F)cc1F (stereo unspecified)	/	/	/	/	0
c1ccc(CN2CCN(c3ncnc4c3[nH]c3ccccc34)CC2)cc1	14	89*	/	3	15
CCn1c(=O)cc(SCC(=O)N2CCN(c3ccccc3F)CC2)c2ccccc21	7	53*	/	1	4
C=CCOc1ccc(C(=O)O)cc1Cl	-18	/	9	/	1
Cc1ccc(S(=O)(=O)N(C)C)cc1-n1c(SCC(=O)Nc2ccccc2)nc2ccccc2c1=O	3	89*	-15	1	1
Cc1cc2c(c(=O)n1Cc1ccc3c(c1)OCO3)C(c1cccnc1)C(C#N)=C(N)O2 (stereo unspecified)	61*	20	/	-3	7
